According to ChEMBL document CHEMBL4011617, “Ugi Reaction-Derived α-Acyl Aminocarboxamides Bind to Phosphatidylinositol 3-Kinase-Related Kinases, Inhibit HSF1-Dependent Heat Shock Response, and Induce Apoptosis in Multiple Myeloma Cells” (J Med Chem, 2017):
The source made the active and inactive calls. No cut-off for these calls is given here.

Columns and labels:
INA-6 [1] = test: Inhibition of heat shock response in human INA-6 cells assessed as reduction in HSF-1 mediated upregulation of the heat shock protein HSP72 at 50 uM preincubated for 4 hrs followed by HSP90 inhibitor and HSR inducer NVP-AUY922 addition measured after 4 hrs by Western blot method; assay type: functional, cell-based
Summary of the method: (§1)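 INA-6 myeloma cells pretreated with test compound for 4 h, then co-treated with the HSP90 inhibitor/HSR inducer NVP-AUY922 for a further 4 h. Cells harvested; HSP72, HSP27, HSF1 or phospho-HSF1 probed by Western blot with β-actin as loading control. DMSO-only cells were the negative control; NVP-AUY922-only cells were the positive control.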

INA-6 [2] = test: Inhibition of heat shock response in human INA-6 cells assessed as reduction in HSF-1 mediated upregulation of the heat shock protein HSP72 at 50 uM preincubated for 4 hrs followed by HSP90 inhibitor and HSR inducer NVP-AUY922 addition measured after 4 hrs by ELISA; assay type: functional, cell-based
Summary of the method: (§2)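 HSP72 quantified by ELISA in the same protein lysates used for Western blots. INA-6 cells received compound for 4 h, then NVP-AUY922 co-treatment for 4 h more to stimulate HSF1. DMSO-only and NVP-AUY922-only cells served as negative and positive controls.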

INA-6 [3] = test: Inhibition of heat shock response in human INA-6 cells assessed as reduction in HSF-1 mediated upregulation of the heat shock protein HSP27 at 50 uM preincubated for 4 hrs followed by HSP90 inhibitor and HSR inducer NVP-AUY922 addition measured after 4 hrs by Western blot method; assay type: functional, cell-based; summary of the method: as §1
INA-6 [4] = test: Effect on NVP-AUY922-induced HSF-1 mRNA expression in human INA-6 cells at 50 uM preincubated for 4 hrs followed by NVP-AUY922 addition measured after 4 hrs by RT-PCR method; assay type: functional, cell-based
Summary of the method: (§3)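 INA-6 cells exposed to compound for 4 h, then co-treated with 10 nM NVP-AUY922 for another 4 h. Total RNA isolated; HSP27, HSP72 and HSF1 transcripts measured by real-time PCR and normalized to α-tubulin. Means and standard deviations from three independent experiments.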

INA-6 [5] = test: Induction of apoptosis in human INA-6 cells up to 50 uM after 72 hrs by annexin V-FITC/propidium iodide staining-based flow cytometry method; assay type: functional, cell-based
Summary of the method: (§4)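 INA-6 cells incubated three days with DMSO or increasing compound concentrations. Viability read by annexin V-FITC/propidium iodide staining and flow cytometry. Double-negative (viable) fractions used to fit dose-response curves from three independent experiments; mean ± SD reported.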

INA-6 [6] = test: Inhibition of heat shock response in human INA-6 cells assessed as reduction in HSF-1 mediated upregulation of the heat shock protein HSP27 at 50 uM preincubated for 4 hrs followed by HSP90 inhibitor and HSR inducer NVP-AUY922 addition measured after 4 hrs by ELISA; assay type: functional, cell-based
INA-6 [7] = test: Downregulation of NVP-AUY922-induced HSF-1 protein expression in human INA-6 cells at 50 uM preincubated for 4 hrs followed by NVP-AUY922 addition measured after 4 hrs by Western blot method; assay type: functional, cell-based; summary of the method: as §1
[8] = target: Heat shock factor protein 1 (Homo sapiens) (UniProt Q00613); test: (§5) Inhibition of NVP-AUY922-induced HSF-1 phosphorylation at S326 residue in human INA-6 cells at 50 uM preincubated for 4 hrs followed by NVP-AUY922 addition measured after 4 hrs by Western blot method; assay type: cell-based; summary of the method: as §1
[9] = target: CCR4-NOT transcription complex subunit 1 (Homo sapiens) (UniProt A5YKK6); test: Binding affinity to CCR4-NOT transcription complex subunit 1 in human INA-6 cells after 3 hrs by nanoLC-MS/MS method; assay type: cell-based
Sequence of CCR4-NOT transcription complex subunit 1 (Homo sapiens) (A5YKK6 whole entry, one chain of several): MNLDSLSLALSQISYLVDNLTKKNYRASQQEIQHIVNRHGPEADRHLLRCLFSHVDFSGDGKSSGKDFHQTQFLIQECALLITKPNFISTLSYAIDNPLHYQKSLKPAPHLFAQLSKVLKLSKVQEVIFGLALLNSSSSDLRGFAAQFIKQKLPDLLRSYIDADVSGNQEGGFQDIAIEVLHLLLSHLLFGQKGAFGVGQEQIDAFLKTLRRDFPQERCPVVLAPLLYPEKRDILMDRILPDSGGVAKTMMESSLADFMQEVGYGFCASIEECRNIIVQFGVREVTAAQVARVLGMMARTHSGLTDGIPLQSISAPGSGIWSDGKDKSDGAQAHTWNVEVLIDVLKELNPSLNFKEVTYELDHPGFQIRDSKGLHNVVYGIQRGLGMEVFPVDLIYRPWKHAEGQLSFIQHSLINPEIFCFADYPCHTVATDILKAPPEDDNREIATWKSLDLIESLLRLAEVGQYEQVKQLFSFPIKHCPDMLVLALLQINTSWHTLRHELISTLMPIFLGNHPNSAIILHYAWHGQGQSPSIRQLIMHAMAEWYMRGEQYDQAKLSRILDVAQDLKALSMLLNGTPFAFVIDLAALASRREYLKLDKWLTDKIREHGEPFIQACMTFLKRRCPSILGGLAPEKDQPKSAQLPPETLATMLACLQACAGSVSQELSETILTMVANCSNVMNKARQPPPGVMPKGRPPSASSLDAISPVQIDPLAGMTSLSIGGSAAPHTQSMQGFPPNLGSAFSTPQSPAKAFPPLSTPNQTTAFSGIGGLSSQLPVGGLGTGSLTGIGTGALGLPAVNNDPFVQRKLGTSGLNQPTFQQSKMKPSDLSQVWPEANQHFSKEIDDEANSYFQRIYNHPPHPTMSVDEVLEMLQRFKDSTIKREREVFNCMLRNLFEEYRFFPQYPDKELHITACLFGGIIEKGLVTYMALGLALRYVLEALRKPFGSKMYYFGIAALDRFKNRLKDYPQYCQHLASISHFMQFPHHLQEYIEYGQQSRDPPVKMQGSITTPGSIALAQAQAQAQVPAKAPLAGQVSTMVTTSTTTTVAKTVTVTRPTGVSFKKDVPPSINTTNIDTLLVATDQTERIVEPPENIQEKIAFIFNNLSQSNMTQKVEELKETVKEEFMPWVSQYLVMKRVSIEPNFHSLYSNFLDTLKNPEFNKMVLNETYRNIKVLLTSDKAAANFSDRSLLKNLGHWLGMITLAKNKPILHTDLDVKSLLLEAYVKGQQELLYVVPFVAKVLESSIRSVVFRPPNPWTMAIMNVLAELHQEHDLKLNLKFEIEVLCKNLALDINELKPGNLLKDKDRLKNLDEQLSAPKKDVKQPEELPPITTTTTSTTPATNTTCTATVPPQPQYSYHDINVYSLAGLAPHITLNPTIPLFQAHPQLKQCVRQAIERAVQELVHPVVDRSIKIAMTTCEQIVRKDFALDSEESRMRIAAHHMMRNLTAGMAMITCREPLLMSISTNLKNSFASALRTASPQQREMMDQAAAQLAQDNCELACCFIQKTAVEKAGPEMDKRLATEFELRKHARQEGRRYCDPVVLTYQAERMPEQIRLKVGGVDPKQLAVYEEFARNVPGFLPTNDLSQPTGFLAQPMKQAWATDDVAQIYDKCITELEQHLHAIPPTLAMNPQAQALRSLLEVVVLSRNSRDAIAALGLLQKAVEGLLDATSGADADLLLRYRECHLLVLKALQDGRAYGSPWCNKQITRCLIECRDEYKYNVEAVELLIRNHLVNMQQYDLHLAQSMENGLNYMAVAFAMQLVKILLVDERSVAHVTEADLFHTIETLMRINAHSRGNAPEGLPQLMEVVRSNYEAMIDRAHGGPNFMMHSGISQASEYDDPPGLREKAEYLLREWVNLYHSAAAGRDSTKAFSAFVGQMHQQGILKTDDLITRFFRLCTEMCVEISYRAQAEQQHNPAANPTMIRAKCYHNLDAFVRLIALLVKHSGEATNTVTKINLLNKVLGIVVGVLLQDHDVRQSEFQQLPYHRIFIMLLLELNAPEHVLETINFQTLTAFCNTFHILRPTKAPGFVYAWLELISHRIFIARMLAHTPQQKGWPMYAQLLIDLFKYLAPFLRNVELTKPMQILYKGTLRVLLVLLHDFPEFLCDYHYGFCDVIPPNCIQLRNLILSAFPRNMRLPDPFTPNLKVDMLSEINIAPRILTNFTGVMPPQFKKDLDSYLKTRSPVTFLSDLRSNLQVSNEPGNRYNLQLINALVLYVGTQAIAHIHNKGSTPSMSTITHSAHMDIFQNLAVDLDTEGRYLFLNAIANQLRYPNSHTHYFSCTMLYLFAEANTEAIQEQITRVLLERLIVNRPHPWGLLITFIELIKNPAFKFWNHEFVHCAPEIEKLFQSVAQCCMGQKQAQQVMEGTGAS
Summary of the method: (§6)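 The biotinylated inhibitor was loaded on streptavidin beads, with empty beads as the control. Eluates were trypsin-digested and run by nanoLC-MS/MS. Inhibitor/control ratios came from label-free quantification, taken as medians of five biological replicates. Enrichment was called at Benjamini-Hochberg-adjusted limma p < 0.02.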

[10] = target: CCR4-NOT transcription complex subunit 2 (Homo sapiens) (UniProt Q9NZN8); test: Binding affinity to CCR4-NOT transcription complex subunit 2 in human INA-6 cells after 3 hrs by nanoLC-MS/MS method; assay type: cell-based; summary of the method: as §6
Sequence of CCR4-NOT transcription complex subunit 2 (Homo sapiens) (Q9NZN8 whole entry, one chain of several): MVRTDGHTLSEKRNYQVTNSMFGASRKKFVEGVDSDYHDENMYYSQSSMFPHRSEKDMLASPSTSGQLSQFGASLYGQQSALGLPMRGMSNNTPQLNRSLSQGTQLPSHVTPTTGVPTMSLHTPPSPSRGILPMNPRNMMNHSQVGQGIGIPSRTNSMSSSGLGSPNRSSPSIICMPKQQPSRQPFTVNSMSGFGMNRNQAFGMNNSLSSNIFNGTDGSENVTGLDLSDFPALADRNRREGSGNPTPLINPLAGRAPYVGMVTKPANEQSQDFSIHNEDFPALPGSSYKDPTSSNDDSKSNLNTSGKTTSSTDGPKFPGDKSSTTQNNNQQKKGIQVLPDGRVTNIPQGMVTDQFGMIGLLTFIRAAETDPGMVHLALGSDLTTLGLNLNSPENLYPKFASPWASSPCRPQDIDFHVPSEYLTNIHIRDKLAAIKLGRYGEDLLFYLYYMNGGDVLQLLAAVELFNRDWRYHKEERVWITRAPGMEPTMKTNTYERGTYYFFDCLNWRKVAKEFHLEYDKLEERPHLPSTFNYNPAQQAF

[11] = target: CCR4-NOT transcription complex subunit 6-like (Homo sapiens) (UniProt Q96LI5); test: Binding affinity to CCR4-NOT transcription complex subunit 6-like in human INA-6 cells after 3 hrs by nanoLC-MS/MS method; assay type: cell-based; summary of the method: as §6
[12] = target: CCR4-NOT transcription complex subunit 7 (Homo sapiens) (UniProt Q9UIV1); test: Binding affinity to CCR4-NOT transcription complex subunit 7 in human INA-6 cells after 3 hrs by nanoLC-MS/MS method; assay type: cell-based; summary of the method: as §6
Sequence of CCR4-NOT transcription complex subunit 7 (Homo sapiens) (Q9UIV1 whole entry, one chain of several): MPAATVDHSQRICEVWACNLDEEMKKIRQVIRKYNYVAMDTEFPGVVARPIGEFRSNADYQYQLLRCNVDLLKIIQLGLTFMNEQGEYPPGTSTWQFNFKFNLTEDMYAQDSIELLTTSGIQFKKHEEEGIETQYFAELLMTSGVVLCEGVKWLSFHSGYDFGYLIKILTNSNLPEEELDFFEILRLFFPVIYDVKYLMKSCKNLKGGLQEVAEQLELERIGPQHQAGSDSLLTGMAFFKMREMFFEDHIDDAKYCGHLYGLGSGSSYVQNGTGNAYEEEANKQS

[13] = target: CCR4-NOT transcription complex subunit 3 (Homo sapiens) (UniProt O75175); test: Binding affinity to CCR4-NOT transcription complex subunit 3 in human INA-6 cells after 3 hrs by nanoLC-MS/MS method; assay type: cell-based; summary of the method: as §6
Sequence of CCR4-NOT transcription complex subunit 3 (Homo sapiens) (O75175 whole entry, one chain of several): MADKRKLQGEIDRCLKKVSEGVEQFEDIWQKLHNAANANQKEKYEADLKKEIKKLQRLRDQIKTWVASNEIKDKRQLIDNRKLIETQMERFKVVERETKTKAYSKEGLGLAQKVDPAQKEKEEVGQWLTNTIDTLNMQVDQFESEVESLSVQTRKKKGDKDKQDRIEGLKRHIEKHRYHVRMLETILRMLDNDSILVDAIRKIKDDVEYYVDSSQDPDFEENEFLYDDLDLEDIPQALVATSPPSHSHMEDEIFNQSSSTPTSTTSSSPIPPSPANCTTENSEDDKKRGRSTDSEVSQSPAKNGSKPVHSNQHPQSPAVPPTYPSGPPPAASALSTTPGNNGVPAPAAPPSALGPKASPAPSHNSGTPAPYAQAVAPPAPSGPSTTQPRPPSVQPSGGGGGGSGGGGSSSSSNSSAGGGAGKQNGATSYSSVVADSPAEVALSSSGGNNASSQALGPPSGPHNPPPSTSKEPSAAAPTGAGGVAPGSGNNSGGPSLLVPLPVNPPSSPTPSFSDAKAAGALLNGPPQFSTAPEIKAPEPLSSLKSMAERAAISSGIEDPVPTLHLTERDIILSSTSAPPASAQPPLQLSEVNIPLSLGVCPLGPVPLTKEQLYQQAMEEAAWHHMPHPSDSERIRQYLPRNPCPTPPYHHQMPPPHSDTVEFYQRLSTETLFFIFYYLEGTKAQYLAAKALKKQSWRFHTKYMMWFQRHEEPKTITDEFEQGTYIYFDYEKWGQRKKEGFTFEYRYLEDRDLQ

[14] = target: DNA-dependent protein kinase catalytic subunit (Homo sapiens) (UniProt P78527); test: Binding affinity to PRKDC protein in human INA-6 cells after 3 hrs by nanoLC-MS/MS method; assay type: cell-based; summary of the method: as §6
[15] = target: Serine-protein kinase ATM (Homo sapiens) (UniProt Q13315); test: Binding affinity to ATM protein in human INA-6 cells after 3 hrs by nanoLC-MS/MS method; assay type: cell-based; summary of the method: as §6
[16] = target: Serine/threonine-protein kinase ATR (Homo sapiens) (UniProt Q13535); test: Binding affinity to ATR protein in human INA-6 cells after 3 hrs by nanoLC-MS/MS method; assay type: cell-based; summary of the method: as §6
[17] = target: Serine/threonine-protein kinase mTOR (Homo sapiens) (UniProt P42345); test: Binding affinity to mTOR protein in human INA-6 cells after 3 hrs by nanoLC-MS/MS method; assay type: cell-based; summary of the method: as §6
[18] = target: CCR4-NOT transcription complex subunit 9 (Homo sapiens) (UniProt Q92600); test: Binding affinity to RCD1 protein in human INA-6 cells after 3 hrs by nanoLC-MS/MS method; assay type: cell-based; summary of the method: as §6
Sequence of CCR4-NOT transcription complex subunit 9 (Homo sapiens) (Q92600 whole entry, one chain of several): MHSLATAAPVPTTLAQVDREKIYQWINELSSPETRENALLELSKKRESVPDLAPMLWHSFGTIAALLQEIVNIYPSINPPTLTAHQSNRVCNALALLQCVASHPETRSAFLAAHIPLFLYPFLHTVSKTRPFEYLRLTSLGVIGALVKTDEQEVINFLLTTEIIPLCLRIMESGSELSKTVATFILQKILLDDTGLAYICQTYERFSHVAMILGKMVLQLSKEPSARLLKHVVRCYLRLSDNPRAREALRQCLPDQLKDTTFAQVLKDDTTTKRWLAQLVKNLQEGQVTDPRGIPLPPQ

[19] = target: T1, Heat shock factor protein 1 (Homo sapiens) (UniProt Q00613); test: as §5; assay type: cell-based; summary of the method: as §1; remark: listed apart in the source
T1 sequence (whole entry): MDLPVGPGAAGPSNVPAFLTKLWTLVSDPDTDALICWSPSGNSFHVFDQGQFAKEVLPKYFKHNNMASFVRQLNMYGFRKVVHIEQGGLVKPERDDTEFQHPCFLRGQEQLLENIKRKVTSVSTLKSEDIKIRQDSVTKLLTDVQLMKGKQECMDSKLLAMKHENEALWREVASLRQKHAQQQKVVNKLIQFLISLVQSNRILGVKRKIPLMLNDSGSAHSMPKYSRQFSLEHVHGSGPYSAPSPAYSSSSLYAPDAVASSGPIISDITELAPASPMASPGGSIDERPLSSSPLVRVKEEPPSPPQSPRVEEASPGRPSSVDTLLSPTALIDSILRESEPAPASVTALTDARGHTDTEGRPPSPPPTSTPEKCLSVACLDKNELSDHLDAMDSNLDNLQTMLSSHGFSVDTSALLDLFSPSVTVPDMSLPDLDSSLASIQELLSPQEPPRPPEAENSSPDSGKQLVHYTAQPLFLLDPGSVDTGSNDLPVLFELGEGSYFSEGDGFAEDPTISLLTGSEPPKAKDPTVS

INA-6 [20] = test: Inhibition of heat shock response in human INA-6 cells assessed as reduction in HSF-1 mediated upregulation of the heat shock protein HSP72 at 12.5 uM preincubated for 4 hrs followed by HSP90 inhibitor and HSR inducer NVP-AUY922 addition measured after 4 hrs by Western blot method; assay type: functional, cell-based; summary of the method: as §1
INA-6 [21] = test: Inhibition of heat shock response in human INA-6 cells assessed as reduction in HSF-1 mediated upregulation of the heat shock protein HSP72 at 12.5 uM preincubated for 4 hrs followed by HSP90 inhibitor and HSR inducer NVP-AUY922 addition measured after 4 hrs by ELISA; assay type: functional, cell-based; summary of the method: as §2
INA-6 [22] = test: Inhibition of heat shock response in human INA-6 cells assessed as reduction in HSF-1 mediated upregulation of the heat shock protein HSP27 at 12.5 uM preincubated for 4 hrs followed by HSP90 inhibitor and HSR inducer NVP-AUY922 addition measured after 4 hrs by Western blot method; assay type: functional, cell-based; summary of the method: as §1
INA-6 [23] = test: Inhibition of heat shock response in human INA-6 cells assessed as reduction in HSF-1 mediated upregulation of the heat shock protein HSP27 at 12.5 uM preincubated for 4 hrs followed by HSP90 inhibitor and HSR inducer NVP-AUY922 addition measured after 4 hrs by ELISA; assay type: functional, cell-based
INA-6 [24] = test: Induction of apoptosis in human INA-6 cells at 6.3 to 8.6 uM after 72 hrs by annexin V-FITC/propidium iodide staining-based flow cytometry method; assay type: functional, cell-based; summary of the method: as §4
INA-6 [25] = test: Effect on NVP-AUY922-induced HSF-1 mRNA expression in human INA-6 cells at 12.5 uM preincubated for 4 hrs followed by NVP-AUY922 addition measured after 4 hrs by RT-PCR method; assay type: functional, cell-based; summary of the method: as §3

Compound	heat shock response inhibition (active/not active) (INA-6 [1])	HSP72 upregulation inhibition (active/not active) (INA-6 [2])	activity call (active/not active) for inhibition of HSP27 upregulation (INA-6 [3])	heat shock response inhibition (active/not active) (INA-6 [6])	Activity (INA-6 [7])	inhibition [19]	further results
COc1ccc(/C=C/C(=O)N(Cc2ccc(OC)cc2)C(C(=O)NCc2ccccc2)c2ccccc2Br)cc1 (racemic)	inactive	inactive	inactive				Activity (INA-6 [4]): inactive; Activity (INA-6 [5]): inactive
N-(2-(Benzylamino)-1-(2-bromophenyl)-2-oxoethyl)-N-cyclopropylcinnamamide	Active	Active	Active	Active	Active		inhibition [8]: Active
O=C(CCCC[C@@H]1SC[C@@H]2NC(=O)N[C@@H]21)NCCOCCOCCNCCCCOc1ccc(CCC(=O)N(C2CC2)C(C(=O)NCc2ccccc2)c2ccc(Br)cc2)cc1 (mixture of isomers)		inactive	inactive	inactive			Activity [9]: Active; Activity [10]: Active; Activity [11]: Active; Activity [12]: Active; Activity [13]: Active; Activity [14]: Active; Activity [15]: Active; Activity [16]: Active; Activity [17]: Active; Activity [18]: Active
O=C(NCc1ccccc1)C(c1ccc(O)cc1)N(C(=O)CCc1ccccc1)C1CC1 (racemic)	inactive	inactive	inactive	inactive			Activity (INA-6 [4]): inactive
CCCN(C(=O)/C=C/c1ccc(OC)cc1)C(C(=O)NC1CCCCC1)c1ccccc1Br (racemic)	Active	Active	Active	Active	Active	Active	
C/C=C/C(=O)N(Cc1ccccc1Cl)C(C(=O)NC(C)(C)C)c1ccccc1Br (racemic)	Active	Active	Active	Active	Active	Active	
C=CC(=O)N(CCc1ccc(OC)c(OC)c1)C(C(=O)NCCCCC)c1ccccc1Br (racemic)	Active	Active	Active	Active	Active	Active	
NCCOCCOCCNCCCCOc1ccc(CCC(=O)N(C2CC2)C(C(=O)NCc2ccccc2)c2ccc(Br)cc2)cc1 (racemic)							inhibition (INA-6 [20]): inactive; inhibition (INA-6 [21]): inactive; inhibition (INA-6 [22]): inactive; inhibition (INA-6 [23]): inactive; Activity (INA-6 [24]): Active; Activity (INA-6 [25]): inactive
